Experimental data of several laboratories.
Lines come from different studies, so protocols differ.
DRD4: D(4) dopamine receptor (DRD4, Homo sapiens, UniProt P21917)
HTR5A: 5-hydroxytryptamine receptor 5A (HTR5A, Homo sapiens, UniProt P47898)
Kir1 channel protein: Kir1 channel protein (Aedes aegypti, UniProt L0EQS9)
PIK3CD: Phosphatidylinositol 4,5-bisphosphate 3-kinase catalytic subunit delta isoform (PIK3CD, Homo sapiens, UniProt O00329)

SMILES	target	assay	setting	measurement	value
Oc1cccc(CCC2=NCCN2Cc2ccccc2)c1	DRD4	ligand displacement, radioligand	–	Ki	> 10000 nM
CC(=O)CC(=O)SCCNC(=O)CCNC(=O)[C@H](O)C(C)(C)COP(=O)(O)OP(=O)(O)OC[C@H]1O[C@@H](n2cnc3c(N)ncnc32)[C@H](O)[C@@H]1OP(=O)(O)O	IVD (Homo sapiens, UniProt P26440)	binding, absorbance	–	Kd	~18000 nM
CNc1nc2cc(OCCCCN3CCC(c4cccc(Cl)c4Cl)CC3)ccc2s1	HTR5A	ligand displacement, radioligand	–	Ki	810 nM
CCCCN1CCC(COC(=O)c2ccc(N)c(OCF)c2)CC1	HTR5A	cell-free assay, radioligand	–	Ki	> 10000 nM
N#Cc1ccc(N2CCN(S(=O)(=O)c3ccc(F)cc3)CC2)cc1NCc1ccncc1	Kir1 channel protein	ion flux, inhibitor	–	IC50	361 nM
C=CC(=O)N1CCC(C(=O)NCC(=O)N2CCN(c3nc(-c4cnc(N)nc4C(F)F)nc(N4CCOCC4)n3)CC2)CC1	PIK3CD	binding, competition with immobilised ligand	–	Kd	0.71 nM
COc1cc(F)cc2c(N3CCN4c5ccccc5OC[C@@H]4C3)c(C#N)nnc12 (single isomer, unassigned)	Metabotropic glutamate receptor 8 (GRM8, Homo sapiens, UniProt O00222)	calcium signal, positive allosteric modulator	–	EC50	> 30000 nM
COc1ccc(F)cc1C(=O)NCc1ccc(-c2nn([C@@H](C)C(F)(F)F)c(N)c2C(N)=O)cc1	Tyrosine-protein kinase BTK (BTK, Homo sapiens, UniProt Q06187, C481S)	phosphorylation in cells, inhibitor	–	IC50	8.1 nM
Cc1cnc(-c2ccc(-c3ccc(NC(=O)Nc4c(F)cc(F)cc4F)cc3F)c3c2C(=O)NC3)[nH]1	Tyrosine-protein kinase BTK (BTK, Homo sapiens, UniProt Q06187)	binding, competition with immobilised ligand	–	Kd	27 nM
CC1=C(O)C(=O)OC1C (stereo not shown)	OR8D1 (Homo sapiens, UniProt Q8WZ84, R293A)	cAMP, agonist, luciferase	–	EC50	13500 nM
CN1CCN(c2ccc(Nc3ncc4cc(C#N)c(=O)n(C5CCCC5)c4n3)cc2)CC1	Ribosomal protein S6 kinase alpha-5 (RPS6KA5, Homo sapiens, UniProt O75582)	enzyme activity, inhibitor	–	IC50	9210 nM
CCn1c(-c2nc3ccc(C(=O)N4CCCC(N)C4)cc3n2C)cc2ccccc21 (stereo not shown)	Nuclear receptor subfamily 1 group I member 2 (NR1I2, Homo sapiens, UniProt O75469)	reporter gene, agonist, luciferase	–	EC50	> 50100 nM
O=C1c2ccccc2CCN1CCCCN1CCN(c2cccc(Cl)c2Cl)CC1	HTR5A	ligand displacement, radioligand	–	Ki	773 nM
CS(=O)(=O)C1(CNCc2ccc(Cl)c3cccnc23)CC1	HTR5A	ligand displacement, radioligand	–	Ki	126 nM
O=S(=O)(c1ccc(F)cc1)N1CCN(c2ccc(C(F)(F)F)c(NCc3ccncc3)c2)CC1	Kir1 channel protein	ion flux, inhibitor	–	IC50	4000 to 9000 nM
CS(=O)(=O)C1(CNCc2ccc(Br)c3cccnc23)CC1	HTR5A	ligand displacement, radioligand	–	Ki	178 nM
COc1ccccc1N1CCN(CCCCN2CCc3ccccc3C2=O)CC1	DRD4	ligand displacement, radioligand	–	Ki	6 nM
CCC(=O)N1CCC(C(=O)NCC(=O)N2CCN(c3nc(-c4cnc(N)nc4C(F)F)nc(N4CCOCC4)n3)CC2)CC1	PIK3CD	binding, competition with immobilised ligand	–	Kd	1.6 nM
CCS(=O)(=O)N1CCN(c2ccc([N+](=O)[O-])c(NCc3cccnc3)c2)CC1	Kir1 channel protein	ion flux, inhibitor	–	IC50	21000 nM
CC[C@H](NC(=O)[C@H](CS(=O)(=O)CC1CC1)N[C@@H](c1ccc(F)cc1)C(F)(F)F)C(=O)C(=O)NC1CC1	Cathepsin F (Homo sapiens, UniProt Q9UBX1)	enzyme activity, inhibitor, fluorescence	with preincubation	Ki	4.7 nM
CC[C@@H]1C(=O)OC[C@@H]1Cc1cncn1C	Cytochrome P450 2E1 (CYP2E1, Homo sapiens, UniProt P05181)	binding	–	Kd	26500 nM
CCCCCCSC[C@H]1CN(Cc2c[nH]c3c(N)ncnc23)C[C@@H]1O	Aminodeoxyfutalosine nucleosidase (Helicobacter pylori, UniProt Q9ZMY2)	enzyme activity, inhibitor, absorbance	pH 7.4	Ki	0.085 nM
CCCCCCCNCCCc1ccc([N+](=O)[O-])cc1	DRD4	ligand displacement, radioligand	–	Ki	240 nM
O=[N+]([O-])c1ccc(N2CCN(S(=O)(=O)c3ccc(Cl)cc3)CC2)cc1NCc1ccco1	Kir1 channel protein	ion current, inhibitor, patch clamp	–	IC50	34.2 nM
Cc1ncsc1-c1ccc(CNC(=O)[C@@H]2C[C@@H](O)CN2C(=O)[C@@H](NC(=O)CCCCCCCCCC(=O)N2CCN(CC[C@H](NC(=O)C3(N)CCN(c4ncnc5[nH]ccc45)CC3)c3ccc(Cl)cc3)CC2)C(C)(C)C)cc1	RAC-beta serine/threonine-protein kinase (AKT2, Homo sapiens, UniProt P31751)	binding, competition with immobilised ligand	–	Kd	360 nM
